In ChEMBL document CHEMBL1123188, “5,5-Diaryl-2-thiohydantoins and 5,5-diaryl-N3-substituted-2-thiohydantoins as potential hypolipidemic agents” (1986):

How the values were obtained:
Type in all cases: functional
[1] = tested on: Rattus norvegicus; assay: Compound was tested for hypolipidemic activity in male Sprague-Dawley rats by measuring amount of liver triglyceride after administration of 600 mg dose per kg of diet
How it was run: (§1)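 Orotic acid liver-lipid model: groups of six male Sprague-Dawley rats unless noted. Test compound mixed into the orotic acid diet at the stated mg/kg diet. Diet and water ad libitum for 14 days, with growth and diet intake monitored. Impaired growth with normal intake was taken as toxicity. At sacrifice, liver homogenized in cold 0.63 M phosphate buffer, pH 7.4. Liver triglyceride and cholesterol reported as mg/g wet liver.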

[2] = species on record: Rattus norvegicus; assay: The activity relative to DPTH in liver triglyceride
How it was run: (§2)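 Relative activity is the midpoint dose from the orotic acid rat dose-response curves compared against DPTH, with DPTH set to 1.00. Calculated separately for liver cholesterol and for liver triglyceride.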

[3] = tested on: Rattus norvegicus; assay: Compound was tested for hypolipidemic activity in male Sprague-Dawley rats by measuring amount of liver cholesterol after administration of 600 mg dose per kg of diet; how it was run: as §1
[4] = species on record: Rattus norvegicus; assay: The activity relative to DPTH in liver cholesterol; how it was run: as §2
[5] = species on record: Rattus norvegicus; assay: The concentration required to reduce liver triglyceride half-way from the average orotic acid level to the basal level
How it was run: (§3)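 Dose-response testing in the 14-day orotic acid diet model, six male Sprague-Dawley rats per group. Midpoint dose (mg/kg diet) read from dose-response curves as the dietary level that brings liver cholesterol or triglyceride half-way between the orotic-acid-fed control and a basal control given no orotic acid.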

[6] = species on record: Rattus norvegicus; assay: The concentration required to reduce liver cholesterol half-way from the average orotic acid level to the basal level; how it was run: as §3
[7] = tested on: Rattus norvegicus; assay: Compound was tested for hypolipidemic activity in male Sprague-Dawley rats by measuring change in body weight after administration of 600 mg dose per kg of diet; how it was run: as §1
[8] = tested on: Rattus norvegicus; assay: Compound was tested for hypolipidemic activity in male Sprague-Dawley rats by measuring change in body weight after administration of 200 mg dose per kg of diet; how it was run: as §1
[9] = tested on: Rattus norvegicus; assay: Compound was tested for hypolipidemic activity in male Sprague-Dawley rats by measuring amount of liver triglyceride after administration of 200 mg dose per kg of diet; how it was run: as §1
[10] = species on record: Rattus norvegicus; assay: The activity relative to DPTH. in liver triglyceride.; how it was run: as §2
[11] = tested on: Rattus norvegicus; assay: Compound was tested for hypolipidemic activity in male Sprague-Dawley rats by measuring amount of liver cholesterol after administration of 200 mg dose per kg of diet; how it was run: as §1
[12] = tested on: Rattus norvegicus; assay: Compound was tested for hypolipidemic activity in male Sprague-Dawley rats by measuring change in body weight after administration of 400 mg dose per kg of diet; how it was run: as §1
[13] = species on record: Rattus norvegicus; assay: The activity relative to DPTH. […] in liver cholesterol.; how it was run: as §2
[14] = tested on: Rattus norvegicus; assay: Compound was tested for hypolipidemic activity in male Sprague-Dawley rats by measuring amount of liver cholesterol after administration of 400 mg dose per kg of diet; how it was run: as §1
[15] = tested on: Rattus norvegicus; assay: Compound was tested for hypolipidemic activity in male Sprague-Dawley rats by measuring amount of liver triglyceride after administration of 400 mg dose per kg of diet; how it was run: as §1
[16] = tested on: Rattus norvegicus; assay: Compound was tested for hypolipidemic activity in male Sprague-Dawley rats by measuring change in body weight after administration of 635 mg dose per kg of diet; how it was run: as §1
[17] = tested on: Rattus norvegicus; assay: Compound was tested for hypolipidemic activity in male Sprague-Dawley rats by measuring amount of liver triglyceride after administration of 635 mg dose per kg of diet; how it was run: as §1
[18] = tested on: Rattus norvegicus; assay: Compound was tested for hypolipidemic activity in male Sprague-Dawley rats by measuring amount of liver cholesterol after administration of 635 mg dose per kg of diet; how it was run: as §1
[19] = tested on: Rattus norvegicus; assay: Compound was tested for hypolipidemic activity in male Sprague-Dawley rats by measuring amount of liver triglyceride after administration of 770 mg dose per kg of diet; how it was run: as §1
[20] = tested on: Rattus norvegicus; assay: Compound was tested for hypolipidemic activity in male Sprague-Dawley rats by measuring amount of liver cholesterol after administration of 770 mg dose per kg of diet; how it was run: as §1
[21] = tested on: Rattus norvegicus; assay: Compound was tested for hypolipidemic activity in male Sprague-Dawley rats by measuring change in body weight after administration of 770 mg dose per kg of diet; how it was run: as §1
[22] = tested on: Rattus norvegicus; assay: Compound was tested for hypolipidemic activity in male Sprague-Dawley rats by measuring amount of liver triglyceride after administration of 729 mg dose per kg of diet; how it was run: as §1
[23] = tested on: Rattus norvegicus; assay: Compound was tested for hypolipidemic activity in male Sprague-Dawley rats by measuring amount of liver cholesterol after administration of 729 mg dose per kg of diet; how it was run: as §1
[24] = tested on: Rattus norvegicus; assay: Compound was tested for hypolipidemic activity in male Sprague-Dawley rats by measuring change in body weight after administration of 729 mg dose per kg of diet; how it was run: as §1
[25] = tested on: Rattus norvegicus; assay: Compound was tested for hypolipidemic activity in male Sprague-Dawley rats by measuring amount of liver triglyceride after administration of 735 mg dose per kg of diet; how it was run: as §1
[26] = tested on: Rattus norvegicus; assay: Compound was tested for hypolipidemic activity in male Sprague-Dawley rats by measuring change in body weight after administration of 735 mg dose per kg of diet; how it was run: as §1
[27] = tested on: Rattus norvegicus; assay: Compound was tested for hypolipidemic activity in male Sprague-Dawley rats by measuring amount of liver cholesterol after administration of 735 mg dose per kg of diet; how it was run: as §1
[28] = tested on: Rattus norvegicus; assay: Compound was tested for hypolipidemic activity in male Sprague-Dawley rats by measuring amount of liver cholesterol after administration of 100 mg dose per kg of diet; how it was run: as §1
[29] = tested on: Rattus norvegicus; assay: Compound was tested for hypolipidemic activity in male Sprague-Dawley rats by measuring change in body weight after administration of 100 mg dose per kg of diet; how it was run: as §1
[30] = tested on: Rattus norvegicus; assay: Compound was tested for hypolipidemic activity in male Sprague-Dawley rats by measuring amount of liver triglyceride after administration of 100 mg dose per kg of diet; how it was run: as §1
[31] = tested on: Rattus norvegicus; assay: Compound was tested for hypolipidemic activity in male Sprague-Dawley rats by measuring amount of liver cholesterol after administration of 750 mg dose per kg of diet; how it was run: as §1
[32] = tested on: Rattus norvegicus; assay: Compound was tested for hypolipidemic activity in male Sprague-Dawley rats by measuring amount of liver triglyceride after administration of 750 mg dose per kg of diet; how it was run: as §1
[33] = tested on: Rattus norvegicus; assay: Compound was tested for hypolipidemic activity in male Sprague-Dawley rats by measuring change in body weight after administration of 750 mg dose per kg of diet; how it was run: as §1

O=C1NC(=S)NC1(c1ccccc1)c1ccccc1 [THIOPHENYTOIN]
Liver TG [1]: 16 mg/g | Relative activity [2]: 1 | Liver cholesterol [3]: 3 mg/g | Relative activity [4]: 1 | Midpoint dose [5]: 100 mg/kg | Midpoint dose [6]: 240 mg/kg | Body weight change [7]: 136 g

CCCCN1C(=O)C(c2ccccc2)(c2ccccc2)NC1=S
Body weight change [8]: 185 g | Liver TG [1]: 19 mg/g | Relative activity [2]: 0.22 | Liver TG [9]: 97 mg/g | TG [10]: 0.22 | Liver cholesterol [3]: 4.2 mg/g | Relative activity [4]: 0.71 | Midpoint dose [5]: 450 mg/kg | TG [5]: 450 mg kg-1 diet | Liver cholesterol [11]: 17.8 mg/g | Body weight change [12]: 210 g | Cholesterol [13]: 0.71 | Cholesterol [6]: 340 mg kg-1 diet | Midpoint dose [6]: 340 mg/kg | Liver cholesterol [14]: 10.7 mg/g | Body weight change [7]: 134 g | Liver TG [15]: 70 mg/g

COc1ccc(C2(c3ccccc3)NC(=S)NC2=O)cc1 (racemic)
Body weight change [16]: 144 g | Liver TG [17]: 70 mg/g | Liver cholesterol [18]: 23.1 mg/g

O=C1N(c2ccccc2)C(=S)NC1(c1ccccc1)c1ccccc1
Liver TG [19]: 42 mg/g | Liver cholesterol [20]: 8.6 mg/g | Body weight change [21]: 91 g

CCCCN1C(=O)C(c2ccccn2)(c2ccccn2)NC1=S
Liver TG [22]: 85 mg/g | Liver cholesterol [23]: 12.2 mg/g | Body weight change [24]: 140 g

O=C1NC(=S)NC1(c1ccccc1)c1ccc(O)cc1 (racemic)
Body weight change [16]: 130 g | Liver TG [17]: 48 mg/g | Liver cholesterol [18]: 9.1 mg/g

COc1ccc(C2(c3ccc(OC)cc3)NC(=S)NC2=O)cc1
Liver TG [25]: 82 mg/g | Body weight change [26]: 135 g | Liver cholesterol [27]: 21.6 mg/g

O=C1NC(=S)NC1(c1ccccn1)c1ccccn1
Body weight change [8]: 181 g | Liver TG [1]: 16 mg/g | Relative activity [2]: 0.43 | Liver cholesterol [28]: 17 mg/g | Body weight change [29]: 180 g | Liver TG [9]: 72 mg/g | Liver cholesterol [3]: 3 mg/g | Relative activity [4]: 1.33 | Midpoint dose [5]: 235 mg/kg | Liver cholesterol [11]: 10.3 mg/g | Body weight change [12]: 203 g | Midpoint dose [6]: 180 mg/kg | Liver cholesterol [14]: 2.8 mg/g | Body weight change [7]: 132 g | Liver TG [15]: 28 mg/g | Liver TG [30]: 100 mg/g

O=C1NC(=S)NC1(c1ccc(Cl)cc1)c1ccc(Cl)cc1
Liver cholesterol [31]: 13.2 mg/g | Liver TG [32]: 82 mg/g | Body weight change [33]: 91 g
